Measured values gathered from unrelated publications.
Lines come from different studies, so protocols differ.

SMILES	target or system	test	conditions	quantity	result
Clc1ccccc1C(c1ccccc1)(c1ccccc1)n1ccnc1	Aspergillus flavus	microbial growth, disc diffusion	20000 µg/mL	inhibition zone	24 mm
CC(=O)NCN1N=C(C)C(=NNn2c(-c3ccccc3)nc3ccccc3c2=O)C1=O	Staphylococcus	microbial growth, broth dilution	24 h	MIC	120 µM
O=c1[nH]cc(F)c(=O)[nH]1	NRK-52E	cell growth or viability, MTT	24 h	IC50	46.7 µM
C[C@@H]1[C@H](O)[C@@H](C)/C=C/C=C/C=C/C=C/C=C/C=C/C=C/[C@H](O[C@@H]2O[C@H](C)[C@@H](O)[C@H](N)[C@@H]2O)C[C@@H]2O[C@](O)(C[C@@H](O)C[C@@H](O)[C@H](O)CC[C@@H](O)C[C@@H](O)CC(=O)O[C@H]1C)C[C@H](O)[C@H]2C(=O)O	Leishmania panamensis	parasite growth	24 h, promastigote	IC50	0.1 µM
OC(CN1CCOCC1)(Cn1cncn1)c1ccc(F)cc1F (stereo not shown)	Aspergillus flavus	microbial growth, broth dilution	48 h	MIC	7.8 µg/mL
COc1ccc(-c2c(-c3ccc(C#N)c(F)c3)nc(N3CCC(N)CC3)n(C)c2=O)cc1F	MOLM-13	cell growth or viability, resazurin	96 h	EC50	0.96 nM
O=C(O)C(c1c[nH]c2ccccc12)c1c[nH]c2ccccc12	KG-1	cell growth or viability	20 µM, 48 h	inhibition	23%
O=C1NN=C(N=Cc2ccccc2O)C1=NNn1c(-c2ccccc2)nc2ccccc2c1=O	Staphylococcus	microbial growth, broth dilution	24 h	MIC	111 µM
Cc1cccc2c(C(c3ccc(/C=C/C(=O)O)s3)c3c[nH]c4c(C)cccc34)c[nH]c12	KG-1	cell growth or viability	5 µM, 48 h	inhibition	1%
COc1ccc(-c2ccc(-c3ccc(C(=N)N)nc3)s2)cc1	Malme-3M	cell growth or viability, SRB	–	GI50	1840 nM
